Laboratory results as given in ChEMBL document CHEMBL4184169, “Structure-activity relationships and docking studies of synthetic 2-arylindole derivatives determined with aromatase and quinone reductase 1” (Bioorg Med Chem Lett, 2017).

Columns and labels:
[1] = molecular target: NAD(P)H dehydrogenase [quinone] 1 (Mus musculus) (UniProt Q64669); assay: Induction of QR1 activity in mouse Hepa-1c1c7 cells assessed as induction ratio at 50 uM after 48 hrs by MTT assay relative to control; format: cell-based
NAD(P)H dehydrogenase [quinone] 1 (Mus musculus), sequence (Q64669 whole entry): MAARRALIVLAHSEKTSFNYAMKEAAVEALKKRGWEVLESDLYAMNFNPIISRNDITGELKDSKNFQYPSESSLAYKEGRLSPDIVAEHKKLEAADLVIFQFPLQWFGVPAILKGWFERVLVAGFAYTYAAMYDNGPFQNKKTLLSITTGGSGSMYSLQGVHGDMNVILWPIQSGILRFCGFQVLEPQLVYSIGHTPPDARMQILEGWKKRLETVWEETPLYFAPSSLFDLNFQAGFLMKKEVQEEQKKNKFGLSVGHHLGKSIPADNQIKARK
In short: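 QR1 induction is reported as the induction ratio, meaning activity relative to control, measured at a test concentration of 50 μM.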

Aromatase [2] = molecular target: T1, Aromatase (Homo sapiens, UniProt P11511); assay: Inhibition of CYP19A1 (unknown origin) at 50 uM preincubated with NADPH followed by DBF substrate addition after 30 mins by fluorescence based assay relative to control
T1 sequence (P11511 whole entry): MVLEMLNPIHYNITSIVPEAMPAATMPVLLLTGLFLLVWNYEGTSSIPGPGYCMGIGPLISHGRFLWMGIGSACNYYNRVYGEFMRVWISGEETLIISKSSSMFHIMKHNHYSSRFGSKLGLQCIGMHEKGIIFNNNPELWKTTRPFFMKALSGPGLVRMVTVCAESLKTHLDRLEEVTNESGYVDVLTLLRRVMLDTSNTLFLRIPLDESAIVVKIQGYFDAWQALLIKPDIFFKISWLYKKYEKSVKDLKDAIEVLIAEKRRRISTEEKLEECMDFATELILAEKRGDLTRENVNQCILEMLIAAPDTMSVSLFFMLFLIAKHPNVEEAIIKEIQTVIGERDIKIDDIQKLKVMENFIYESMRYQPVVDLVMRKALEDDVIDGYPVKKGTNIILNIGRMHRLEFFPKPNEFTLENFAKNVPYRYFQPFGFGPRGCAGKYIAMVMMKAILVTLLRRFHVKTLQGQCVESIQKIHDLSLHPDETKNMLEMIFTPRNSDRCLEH
In short: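 Aromatase inhibition was screened at 50 μM test concentration. Activity is expressed as percent inhibition relative to vehicle-treated controls.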

Aromatase [3] = molecular target: T1, Aromatase; assay: Inhibition of CYP19A1 (unknown origin) preincubated with NADPH followed by DBF substrate addition after 30 mins by fluorescence based assay
[4] = molecular target: NAD(P)H dehydrogenase [quinone] 1 (Mus musculus) (UniProt Q64669); assay: Induction of QR1 activity in mouse Hepa-1c1c7 cells assessed as drug concentration required to double enzyme activity after 48 hrs by MTT assay; format: cell-based
In short: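 CD is the concentration that doubles QR1 activity. It was determined only for compounds whose induction ratio at 50 μM exceeded 2.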

Row | Ratio [1] | inhibition at 50 µM (Aromatase [2]) [%] | IC50 (Aromatase [3]) [µM] | CD [4] [µM] | SMILES
1 | 0.54 | 27.1 |  |  | Cc1ccccc1-c1cc2ccccc2[nH]1
2 | 3.92 | 77.7 | 9 | 5.76 | O=[N+]([O-])c1ccc2[nH]c(-c3ccccc3)cc2c1
3 | 0.67 | 22 |  |  | c1ccc2[nH]c(-c3ccsc3)cc2c1
4 | 5.1 | 70.5 | 22.8 | 5.5 | Clc1ccc2[nH]c(-c3ccccc3)cc2c1
5 | 5.2 | 9.33 |  | 6.4 | Cc1ccc(-c2cc3ccccc3[nH]2)cc1
6 | 1.3 | 24.7 |  |  | CO/N=C/c1c(-c2ccccc2)[nH]c2ccccc12
7 | 1.56 | 0 |  |  | COc1ccc(-c2cc3ccccc3[nH]2)cc1
8 | 0.57 | 22.6 |  |  | Clc1ccc(-c2cc3ccccc3[nH]2)cc1Cl
9 | 0.74 | 0.07 |  |  | COc1ccc2ccc(-c3cc4ccccc4[nH]3)cc2c1
10 | 0.78 | 71.5 | 6.87 |  | Cc1ccccc1-c1cc2cc([N+](=O)[O-])ccc2[nH]1
11 | 4.9 | 21.4 |  | 10.3 | Nc1ccc2[nH]c(-c3ccc(Cl)c(Cl)c3)cc2c1
12 | 1.9 | 20.2 |  |  | COCn1c(-c2ccccc2)cc2ccccc21
13 | 0.78 | 0 |  |  | CCCCCc1ccc(-c2cc3ccccc3[nH]2)cc1
14 |  | 15.8 |  | 2.75 | Clc1ccc(-c2cc3ccccc3[nH]2)cc1
15 | 2.73 | 21.8 |  | 17.8 | Fc1ccc(-c2cc3ccccc3[nH]2)cc1
16 | 4.4 | 20 |  | 2.1 | Cn1c(-c2ccc(Cl)c(Cl)c2)cc2ccccc21
17 | 0.72 | 41.4 |  |  | Nc1ccc2[nH]c(-c3ccccc3)cc2c1
18 | 2.1 | 93.7 | 11.5 | 31.2 | N#Cc1ccc2[nH]c(-c3cccnc3)cc2c1
19 | 1.56 | 34 |  |  | Cn1c(-c2ccc(Cl)c(Cl)c2)cc2cc([N+](=O)[O-])ccc21
20 | 1.4 | 21.5 |  |  | Clc1ccccc1-c1cc2ccccc2[nH]1
21 | 5.2 | 24.1 |  | 2.17 | Clc1cccc(-c2cc3ccccc3[nH]2)c1
22 | 0.56 | 46.2 |  |  | Nc1ccc(-c2cc3ccccc3[nH]2)cc1
23 | 2.14 | 42 |  | 46.7 | Cn1c(-c2ccc(Cl)c(Cl)c2)cc2cc(N)ccc21
24 | 0.87 | 26.3 |  |  | C#CCn1c(-c2ccccc2)cc2ccccc21

Row | Ratio [1] | inhibition at 50 µM (Aromatase [2]) [%] | IC50 (Aromatase [3]) [µM] | CD [4] [µM] | SMILES
25 | 0.5 | 23.2 |  |  | C(=N\OCc1ccccc1)/c1c(-c2ccccc2)[nH]c2ccccc12
26 | 5.5 | 58.1 | 39.7 | 6.76 | Brc1ccc2[nH]c(-c3ccccc3)cc2c1
27 | 1.06 | 82.3 | 3.34 |  | N#Cc1ccc2[nH]c(-c3ccccc3)cc2c1
28 | 0.89 | 77 | 3.88 |  | Cn1c(-c2ccccc2)cc2cc([N+](=O)[O-])ccc21
29 | 1.3 | 48.4 |  |  | COc1cccc(-c2cc3ccccc3[nH]2)c1
30 | 3.75 | 9.18 |  | 1.12 | COc1cc(OC)cc(-c2cc3ccccc3[nH]2)c1
31 | 1.48 | 9.27 |  |  | Nc1ccccc1C#Cc1cc(F)cc(F)c1
32 | 1.21 | 0 |  |  | CN(C)c1ccc(-c2cc3ccccc3[nH]2)cc1
33 | 1.07 | 7.59 |  |  | O=[N+]([O-])c1ccc2[nH]c(-c3ccc(Cl)c(Cl)c3)cc2c1
34 | 2.48 | 1.86 |  | 29.1 | FC(F)(F)Oc1ccc(-c2cc3ccccc3[nH]2)cc1
35 | 2.7 | 26.7 |  | 18.4 | Nc1cccc(-c2cc3ccccc3[nH]2)c1
36 |  | 27.8 |  |  | c1ccc(-c2cc3ccccc3[nH]2)cc1 [2-PHENYL-1H-INDOLE]
37 | 1 | 32.4 |  |  | Cc1ccc2cc(-c3ccccc3)[nH]c2c1
38 | 0.58 | 11 |  |  | Fc1cc(F)cc(-c2cc3ccccc3[nH]2)c1
39 | 1.7 | 27.9 |  |  | O=[N+]([O-])c1ccc2[nH]c(-c3cccnc3)cc2c1
40 | 4.25 | 13.6 |  | 6.8 | Clc1ccc2cc(-c3ccccc3)[nH]c2c1
41 | 2.8 | 4.8 |  | 5.1 | Brc1ccc(-c2cc3ccccc3[nH]2)cc1
42 | 0.37 | 0 |  |  | c1ccc(Cn2c(-c3ccccc3)cc3ccccc32)cc1
43 | 3.1 | 40.4 |  | 11.7 | O/N=C/c1c(-c2ccccc2)[nH]c2ccccc12
44 | 1.8 | 49 |  |  | c1ccc(C2Cc3ccccc3N2)cc1 (stereo not drawn)
45 | 0.5 | 0 |  |  | Cn1c(-c2ccccc2)cc2ccccc21
46 | 1.14 | 81.5 | 3.05 |  | c1cncc(-c2cc3ccccc3[nH]2)c1
47 | 1 | 11.9 |  |  | CC(C)(C)OC(=O)n1c(-c2ccccc2)cc2ccccc21

Row | SMILES | Ratio [1] | inhibition at 50 µM (Aromatase [2]) [%] | IC50 (Aromatase [3]) [µM] | CD [4] [µM]
48 | c1ccc(-c2nc3ccccc3[nH]2)cc1 |  | 7.64 |  | 
